# Source: ChEMBL document CHEMBL4715768, “Conjugation of N-acylhydrazone and 1,2,4-oxadiazole leads to the identification of active antimalarial agents” (Bioorg Med Chem, 2016)
# The source made the active and inactive calls. The rule behind the calls is not given here.
# Experiments:
# Plasmodium falciparum [1] = assay: (§1) Antimalarial activity against chloroquine-resistant blood stage Plasmodium falciparum W2 infected in human erythrocytes assessed as parasite growth inhibition at 10 ug/ml incubated for 24 hrs followed by [3H]-hypoxanthine addition and further incubated for 24 hrs followed by cooling and measured after 24 hrs by beta radiation counter analysis relative to control; type: functional; details: W2, Erythrocyte, time 72 hrs
# Procedure, shortened: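 P. falciparum W2 grown in human O+ erythrocytes in RPMI 1640 with 10% human plasma, at 1% parasitemia and 2.5% hematocrit. Compounds diluted with 4% DMSO and medium, tested in triplicate. [3H]-hypoxanthine incorporation read; inhibition calculated against untreated parasites.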
# [2] = Hemolytic activity in human erythrocytes measured after 1 hr by microtiter plate method; type: ADME, cell-based, Erythrocyte; details: read-out: CC50
# Procedure, shortened: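 Fresh human O⁺ erythrocytes were washed three times in PBS and used at 1% hematocrit. Compounds dissolved in PBS were added in triplicate and incubated 1 h; saponin 1% v/v served as the full-lysis control. After centrifugation, haemoglobin released into the supernatant was read at 540 nm and hemolysis CC50 derived.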
# [3] = Cytotoxicity against human HepG2 cells assessed as reduction in cell growth measured after 72 hrs by alamar blue assay; type: cell-based
# Procedure, shortened: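 HepG2 cells in phenol red-free RPMI-1640 with 10% FBS were seeded at 10⁴ cells/well. After 24 h they were exposed to five concentrations in triplicate for 72 h at 37 °C, 5% CO₂. AlamarBlue (20%) was added for 24 h, and absorbance was read at 570/600 nm. CC50 came from non-linear regression, two independent experiments. Gentian violet served as the cytotoxic control.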
# Plasmodium falciparum [4] = assay: as §1, with “inhibition” for “inhibition at 10 ug/ml”, “analysis” for “analysis relative to control”; type: functional, organism-based; details: W2, Erythrocyte
# Procedure, shortened: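 W2 P. falciparum cultured in O+ human erythrocytes in RPMI 1640 plus 10% human plasma, at 1% parasitemia and 2.5% hematocrit. At least five compound concentrations, each in triplicate. Growth measured as [3H]-hypoxanthine uptake relative to untreated parasites. IC50 derived from two independent experiments.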
# [5] = Selectivity index, ratio of CC50 for human HepG2 cells assessed as cell growth inhibition measured after 72 hrs by alamar blue assay to IC50 for chloroquine-resistant blood stage Plasmodium falciparum W2 infected in human erythrocytes assessed as parasite growth inhibition incubated for 24 hrs followed by [3H]-hypoxanthine addition and further incubated for 24 hrs followed by cooling and measured after 24 hrs by beta radiation counter analysis; type: toxicity, cell-based; details: read-out: Ratio CC50/IC50
# Plasmodium berghei [6] = assay: Antimalarial activity against Plasmodium berghei NK65 infected in Swiss mouse assessed as decrease in parasitemia at 25 to 50 mg/kg, ip qd administered via gavage for 4 consecutive days and measured up to 8 days by optical microscopy analysis; type: functional, organism-based; details: dose 25-50 mg/kg, time day <=8
# Procedure, shortened: (§2)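 Adult Swiss mice (4-6 weeks, n=5/group) inoculated i.p. with 10⁶ P. berghei NK65-infected red cells. Dosing began 1 h post-infection, once daily for 4 consecutive days by oral gavage or i.p. Vehicle was DMSO 20% in saline. Tail blood smears were taken on days 4–8, methanol-fixed, panoptic-stained and read by light microscopy. Inhibition = [(C−T)/C]×100 versus vehicle controls. Means ± SEM.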
# Hemozoin [7] = assay: Inhibition of beta-hematin formation measured after 24 hrs by spectrophotometry analysis
# Procedure, shortened: (§3)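 Haemin (0.5 mg/mL in 0.2 M NaOH) was mixed with 3 M sodium acetate, 17.4 M acetic acid and compound, tested at up to 2.5 mM. Incubation was 24 h at 37 °C. Pellets were washed with DMSO twice and water, dissolved in 0.1 M NaOH, and read at 405 nm. Inhibition was taken against a no-compound control, at least twice in triplicate. Chloroquine was the positive control. CQ index = IC50 CQ / IC50 compound.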
# Plasmodium berghei [8] = assay: Antimalarial activity against Plasmodium berghei NK65 infected in Swiss mouse assessed as effect on mouse survival at 25 to 50 mg/kg, ip qd administered via gavage for 4 consecutive days and […] by optical microscopy analysis; type: functional, organism-based; details: dose 25-50 mg/kg
# Procedure, shortened: (§4)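 Swiss mice (n=5/group) infected i.p. with 10⁶ P. berghei NK65 red cells, then treated 1 h later, once daily for 4 days, orally by gavage or i.p. Vehicle was DMSO in saline. Survival was followed to 30 days post-infection and compared with vehicle by Mantel-Cox test. One experiment of two replicates.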
# Plasmodium berghei [9] = assay: Antimalarial activity against Plasmodium berghei NK65 infected in Swiss mouse assessed as decrease in parasitemia at 100 mg/kg, po qd administered via gavage for 4 consecutive days and measured up to 8 days by optical microscopy analysis; type: functional, organism-based; details: time day <=8; procedure, shortened: as §2
# Plasmodium berghei [10] = assay: Antimalarial activity against Plasmodium berghei NK65 infected in Swiss mouse assessed as increase in mouse survival at 100 mg/kg, po qd administered via gavage for 4 consecutive days and […] relative to control; type: functional, organism-based; procedure, shortened: as §4
# Hemozoin [11] = assay: Potency index, ratio of chloroquine IC50 to test compound IC50 for inhibition of beta-hematin formation measured after 24 hrs by spectrophotometry analysis; procedure, shortened: as §3
# Plasmodium berghei [12] = assay: Antimalarial activity against Plasmodium berghei NK65 infected in Swiss mouse assessed as decrease in parasitemia at 100 mg/kg, ip qd administered via gavage for 4 consecutive days and measured up to 8 days by optical microscopy analysis; type: functional, organism-based; details: time day <=8; procedure, shortened: as §2
# Plasmodium berghei [13] = assay: Antimalarial activity against Plasmodium berghei NK65 infected in Swiss mouse assessed as increase in mouse survival at 50 mg/kg, po qd administered via gavage for 4 consecutive days and […] relative to control; type: functional
# Procedure, shortened: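 Swiss mice, 4–6 weeks, n=5 per group, infected i.p. with 10⁶ P. berghei NK65-infected red cells. Treated once daily for 4 consecutive days starting 1 h post-infection, dosed by oral gavage in 20% DMSO. Vehicle controls received DMSO in saline. Survival followed up to 30 days; Mantel-Cox test. One experiment of two replicates.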
# Plasmodium berghei [14] = assay: Antimalarial activity against Plasmodium berghei NK65 infected in Swiss mouse assessed as decrease in parasitemia at 50 mg/kg, po qd administered via gavage for 4 consecutive days and measured up to 8 days by optical microscopy analysis; type: functional, organism-based; details: time day <=8; procedure, shortened: as §2
smiles,measurement,setting,value
COc1cc(/C=N/NC(=O)c2nc(-c3ccc([N+](=O)[O-])cc3)no2)ccc1O,inhibition at 10 µg/mL,Plasmodium falciparum [1],68.7%
same,HC50 at 1 h,[2],> 100 µg/mL
same,CC50 at 72 h,[3],14.8 µM
same,IC50,Plasmodium falciparum [4],0.2 µM
same,selectivity ratio at 72 h,[5],74
same,Activity,Plasmodium berghei [6],Active
same,IC50,Hemozoin [7],> 2000 µM
same,Activity,Plasmodium berghei [8],inactive
O=C(N/N=C/C=C/c1ccccc1)c1nc(-c2ccc([N+](=O)[O-])cc2)no1,inhibition at 10 µg/mL,Plasmodium falciparum [1],25.7%
COc1cc(/C=N/NC(=O)c2nc(-c3ccc(Br)cc3)no2)ccc1O,Activity,Plasmodium berghei [9],inactive
same,inhibition at 10 µg/mL,Plasmodium falciparum [1],71.1%
same,HC50 at 1 h,[2],33 µg/mL
same,CC50 at 72 h,[3],16.9 µM
same,Activity,Plasmodium berghei [10],inactive
same,IC50,Plasmodium falciparum [4],0.07 µM
same,selectivity ratio at 72 h,[5],241
same,IC50,Hemozoin [7],900 µM
same,Ratio IC50,Hemozoin [11],0.8
same,Activity,Plasmodium berghei [12],inactive
O=C(N/N=C/C=C/c1ccccc1)c1nc(-c2ccc(F)cc2)no1,inhibition at 10 µg/mL,Plasmodium falciparum [1],34.3%
COc1cc(/C=N/NC(=O)c2nc(-c3ccc(Cl)cc3)no2)ccc1O,inhibition at 10 µg/mL,Plasmodium falciparum [1],37%
O=C(N/N=C/C=C/c1ccccc1)c1nc(-c2ccc(O)cc2)no1,inhibition at 10 µg/mL,Plasmodium falciparum [1],39.1%
O=C(N/N=C/C=C/c1ccccc1)c1nc(-c2ccc(Br)cc2)no1,inhibition at 10 µg/mL,Plasmodium falciparum [1],58.8%
O=C(N/N=C/c1ccc2c(c1)OCO2)c1nc(-c2ccc(O)cc2)no1,inhibition at 10 µg/mL,Plasmodium falciparum [1],71.9%
same,HC50 at 1 h,[2],> 100 µg/mL
same,CC50 at 72 h,[3],> 200 µM
same,IC50,Plasmodium falciparum [4],1.5 µM
same,IC50,Hemozoin [7],800 µM
same,Ratio IC50,Hemozoin [11],1
COc1ccc(-c2noc(C(=O)N/N=C/C=C/c3ccccc3)n2)cc1,inhibition at 10 µg/mL,Plasmodium falciparum [1],26.1%
"O[C@@H](c1cc(C(F)(F)F)nc2c(C(F)(F)F)cccc12)[C@H]1CCCCN1 [(S,R)-MEFLOQUINE]",inhibition at 10 µg/mL,Plasmodium falciparum [1],100%
same,CC50 at 72 h,[3],11.8 µM
same,IC50,Plasmodium falciparum [4],0.04 µM
same,selectivity ratio at 72 h,[5],295
CCN(CC)CCCC(C)Nc1ccnc2cc(Cl)ccc12 (stereo unspecified) [CHLOROQUINE],Activity,Plasmodium berghei [13],100%
same,HC50 at 1 h,[2],> 100 µg/mL
same,IC50,Hemozoin [7],800 µM
same,Activity,Plasmodium berghei [14],Active
COc1cc(/C=N/NC(=O)c2nc(-c3ccc(F)cc3)no2)ccc1O,inhibition at 10 µg/mL,Plasmodium falciparum [1],24.7%
Cc1ccc(-c2noc(C(=O)N/N=C/c3ccc4c(c3)OCO4)n2)cc1,inhibition at 10 µg/mL,Plasmodium falciparum [1],21.9%
COc1ccc(-c2noc(C(=O)N/N=C/c3ccc4c(c3)OCO4)n2)cc1,inhibition at 10 µg/mL,Plasmodium falciparum [1],27.5%
Cc1ccc(-c2noc(C(=O)N/N=C/C=C/c3ccccc3)n2)cc1,inhibition at 10 µg/mL,Plasmodium falciparum [1],52.7%
COc1cc(/C=N/NC(=O)c2nc(-c3ccc(O)cc3)no2)ccc1O,inhibition at 10 µg/mL,Plasmodium falciparum [1],58.8%
same,HC50 at 1 h,[2],> 100 µg/mL
same,CC50 at 72 h,[3],> 200 µM
same,IC50,Plasmodium falciparum [4],1.9 µM
same,IC50,Hemozoin [7],> 2000 µM
O=C(N/N=C/c1ccc2c(c1)OCO2)c1nc(-c2ccc(F)cc2)no1,inhibition at 10 µg/mL,Plasmodium falciparum [1],31.6%
O=C(N/N=C/c1ccc2c(c1)OCO2)c1nc(-c2ccc([N+](=O)[O-])cc2)no1,inhibition at 10 µg/mL,Plasmodium falciparum [1],33.9%
COc1cc(/C=N/NC(=O)c2nc(-c3ccccc3)no2)ccc1O,inhibition at 10 µg/mL,Plasmodium falciparum [1],55.4%
O=C(N/N=C/c1ccc2c(c1)OCO2)c1nc(-c2ccccc2)no1,inhibition at 10 µg/mL,Plasmodium falciparum [1],27.5%
O=C(N/N=C/C=C/c1ccccc1)c1nc(-c2ccccc2)no1,inhibition at 10 µg/mL,Plasmodium falciparum [1],51%
COc1cc(/C=N/NC(=O)c2nc(-c3ccc(C)cc3)no2)ccc1O,Activity,Plasmodium berghei [9],inactive
same,inhibition at 10 µg/mL,Plasmodium falciparum [1],61.1%
same,HC50 at 1 h,[2],> 100 µg/mL
same,CC50 at 72 h,[3],46.6 µM
same,Activity,Plasmodium berghei [10],inactive
same,IC50,Plasmodium falciparum [4],0.12 µM
same,selectivity ratio at 72 h,[5],388
same,IC50,Hemozoin [7],600 µM
same,Ratio IC50,Hemozoin [11],1.3
same,Activity,Plasmodium berghei [12],inactive
COc1ccc(-c2noc(C(=O)N/N=C/c3ccc(O)c(OC)c3)n2)cc1,inhibition at 10 µg/mL,Plasmodium falciparum [1],42.2%
O=C(N/N=C/c1ccc2c(c1)OCO2)c1nc(-c2ccc(Br)cc2)no1,inhibition at 10 µg/mL,Plasmodium falciparum [1],45.3%
O=C(N/N=C/C=C/c1ccccc1)c1nc(-c2ccc(Cl)cc2)no1,inhibition at 10 µg/mL,Plasmodium falciparum [1],28.8%
O=C(N/N=C/c1ccc2c(c1)OCO2)c1nc(-c2ccc(Cl)cc2)no1,inhibition at 10 µg/mL,Plasmodium falciparum [1],53%
